Data reported in ChEMBL document CHEMBL1153820, “Novel derivatives of pyridylbenzo[b]thiophene-2-carboxamides and benzo[b]thieno[2,3-c]naphthyridin-2-ones: minor structural variations provoke major differences of antitumor action mechanisms” (J Med Chem, 2009).
pIC50: −log10 of the molar value. Active and inactive are the calls of the source. The calls are words filed in the database; no cut-off is given here.

Assays:
HeLa = assay: Growth inhibition of human HeLa cells after 72 hrs by MTT method; format: functional, cell-based
Outline: (§1)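 Cells in DMEM with 10% FBS, 2 mM L-glutamine, penicillin/streptomycin, 37 °C, 5% CO2. Seeded at 1 × 10^4 to 3 × 10^4 cells/mL. Compound given as five 10-fold dilutions (10-8–10-4 M, DMSO under 1%) for 72 h, then MTT read-out. Quadruplicate, three experiments. IC50 by linear regression between concentrations bracketing 50% growth; top concentration reported as ">" when not reached.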

MCF7 = assay: Growth inhibition of human MCF7 cells after 72 hrs by MTT method; format: functional, cell-based; details: MCF7, 72 h; outline: as §1
MIA PaCa-2 [1] = assay: Cell cycle arrest in human MIAPaCa2 cells assessed as accumulation at G2/M phase at 5 uM after 48 hrs by flow cytometry; format: functional
Outline: (§2)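 MiaPaCa-2 cells (2 × 10^5/well) seeded, compound (5 μM) added after 24 h, exposed 24 or 48 h. Attached and floating cells pooled, fixed in 70% ethanol, stained with propidium iodide 50 μg/mL plus RNase A. 20 000 events by flow cytometry; phase percentages (sub-G1 taken as apoptotic) from DNA histograms. Duplicates, repeated at least twice.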

Calf thymus DNA [2] = assay: Binding affinity to calf thymus DNA minor groove assessed as change in DNA spectrum by CD spectroscopy; format: nucleic-acid assay; details: Bos taurus
MIA PaCa-2 [3] = assay: Cell cycle arrest in human MIAPaCa2 cells assessed as accumulation at subG1 phase at 5 uM after 48 hrs by flow cytometry; format: functional; outline: as §2
Bos taurus [4] = organism: Bos taurus; assay: Inhibition of calf thymus topoisomerase 1-mediated DNA relaxation assessed as induction of plasmid DNA nicking at 200 uM by gel electrophoresis
Outline: (§3)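 Supercoiled pCI plasmid (0.8 μg) with calf thymus topoisomerase I (6 U) ± compound (200 μM) in Tris-HCl pH 7.5, 175 mM KCl, 5 mM MgCl2, 0.1 mM EDTA, 2.5% glycerol; 37 °C, 30 min. Stopped with SDS, then proteinase K and phenol/chloroform extraction. Samples run on 1% agarose with and without 0.5 μg/mL ethidium bromide to resolve nicked, supercoiled and relaxed forms; UV visualization.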

MIA PaCa-2 [5] = assay: Growth inhibition of human MIAPaCa2 cells after 72 hrs by MTT method; format: functional, cell-based; details: MIA PaCa-2, 72 h; outline: as §1
Calf thymus DNA [6] = assay: Binding affinity to calf thymus DNA assessed as change in melting temperature at [compound]/[polynucleotide] ratio of 0.5 at pH 7.0; format: nucleic-acid assay; details: Bos taurus
Outline: (§4)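 Thermal denaturation of ct-DNA (sonicated, filtered, concentration as phosphate) alone and with compound in Na cacodylate buffer pH 7.0, I = 0.05 mol dm-3. Absorbance at 260 nm followed versus temperature, ligand absorbance subtracted, scale normalized. Tm is the transition midpoint, from the first-derivative maximum or by tangent method. ΔTm = Tm(complex) − Tm(free DNA). Mean of at least two runs, error ±0.5 °C.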

MIA PaCa-2 [7] = assay: Cell cycle arrest in human MIAPaCa2 cells assessed as accumulation at subG1 phase at 5 uM after 24 hrs by flow cytometry; format: functional; outline: as §2
NCI-H460 = assay: Growth inhibition of human H460 cells after 72 hrs by MTT method; format: functional, cell-based; details: NCI-H460, 72 h; outline: as §1
SW-620 = assay: Growth inhibition of human SW620 cells after 72 hrs by MTT method; format: functional, cell-based; details: SW-620, 72 h; outline: as §1
Calf thymus DNA [8] = assay: Binding affinity to calf thymus DNA at pH 7.0 by fluorimetric titration method; format: nucleic-acid assay; details: Bos taurus
Outline: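 Fluorimetric titration: ct-DNA portions added to compound at about tenfold lower concentration than in UV/vis, absorbance below 0.05 at excitation. Emission 350–550 nm in Na cacodylate buffer pH 7.0, I = 0.05 mol dm-3. log Ks from Scatchard fitting (nonlinear least squares) at fixed n = 0.2.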

MIA PaCa-2 [9] = assay: Cell cycle arrest in human MIAPaCa2 cells assessed as accumulation at S phase at 5 uM after 48 hrs by flow cytometry; format: functional; outline: as §2
MIA PaCa-2 [10] = assay: Cell cycle arrest in human MIAPaCa2 cells assessed as accumulation at G1/G0 phase at 5 uM after 48 hrs by flow cytometry; format: functional; outline: as §2
Calf thymus DNA [11] = assay: Binding affinity to calf thymus DNA assessed as change in melting temperature at [compound]/[polynucleotide] ratio of 0.3 at pH 7.0; format: nucleic-acid assay; details: Bos taurus; outline: as §4
MIA PaCa-2 [12] = assay: Cell cycle arrest in human MIAPaCa2 cells assessed as accumulation at G2/M phase at 5 uM after 24 hrs by flow cytometry; format: functional; outline: as §2
MIA PaCa-2 [13] = assay: Cell cycle arrest in human MIAPaCa2 cells assessed as accumulation at G1/G0 phase at 5 uM after 24 hrs by flow cytometry; format: functional; outline: as §2
Calf thymus DNA [14] = assay: Binding affinity to calf thymus DNA at pH 7.0 by UV/Visible spectroscopy; format: nucleic-acid assay; details: Bos taurus
Outline: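 UV/vis titration: portions of ct-DNA (as phosphate) added to compound (c = 1.2 × 10-5 mol dm-3). Na cacodylate buffer pH 7.0, I = 0.05 mol dm-3; change followed at λmax 314 nm. Ks and n from Scatchard equation by nonlinear least-squares fitting.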

MIA PaCa-2 [15] = assay: Cell cycle arrest in human MIAPaCa2 cells assessed as accumulation at S phase at 5 uM after 24 hrs by flow cytometry; format: functional; outline: as §2
MIA PaCa-2 [16] = assay: Induction of cell shape disruption in human MIAPaCa2 cells at 5 uM after 24 hrs by immunofluorescence spectroscopy; format: functional, cell-based
Outline: (§5)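 MiaPaCa-2 cells (2 × 10^5) grown overnight on coverslips, then exposed to 5 μM compound for 24 h. Fixed in 4% formaldehyde, permeabilized with 0.1% Triton X-100, blocked with 4% FCS. Stained with mouse anti-α-tubulin (1/200, 2 h) and FITC anti-mouse secondary (1/500, 1 h). Nuclei stained with DAPI 100 ng/mL; fluorescence microscopy at 400×.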

MIA PaCa-2 [17] = assay: Induction of apoptosis in human MIAPaCa2 cells by flow cytometry; format: functional, cell-based; outline: as §2
MIA PaCa-2 [18] = assay: Induction of multinucleation in human MIAPaCa2 cells at 5 uM after 24 hrs by DAPI staining; format: functional, cell-based; outline: as §5
MIA PaCa-2 [19] = assay: Induction of tubulin network disruption in human MIAPaCa2 cells at 5 uM after 24 hrs by immunofluorescence spectroscopy; format: functional, cell-based; outline: as §5
MIA PaCa-2 [20] = assay: Induction of nuclear fragmentation in human MIAPaCa2 cells at 5 uM after 24 hrs by DAPI staining; format: functional, cell-based; outline: as §5
Bos taurus [21] = organism: Bos taurus; assay: Inhibition of calf thymus topoisomerase 1-mediated DNA relaxation assessed as induction of plasmid DNA nicking at 100 uM by gel electrophoresis
Outline: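 Purified calf thymus topoisomerase I (6 U) was incubated with negatively supercoiled pCI plasmid (0.8 μg), with or without compound, in Tris-HCl relaxation buffer (pH 7.5, 175 mM KCl, 5 mM MgCl2) at 37 °C for 30 min. The reaction was stopped with SDS and proteinase K, then phenol-extracted. Samples were split onto 1% agarose gels with and without ethidium bromide to separate nicked, supercoiled and relaxed forms, and read under UV.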

Bos taurus [22] = organism: Bos taurus; assay: Inhibition of calf thymus topoisomerase 1-mediated DNA relaxation at 200 uM by gel electrophoresis; outline: as §3
Calf thymus DNA [23] = assay: Binding affinity to calf thymus DNA assessed as decrease in DNA bands at 245 nm and 280 nm wavelength by CD spectroscopy; format: nucleic-acid assay; details: Bos taurus

Structure (SMILES)	pIC50 (HeLa)	pIC50 (MCF7)	Activity (MIA PaCa-2 [1]) [%]	Activity (MIA PaCa-2 [3]) [%]	pIC50 (MIA PaCa-2 [5])	ΔTm (Calf thymus DNA [6]) [°C]	Activity (MIA PaCa-2 [7]) [%]	pIC50 (NCI-H460)	pIC50 (SW-620)	Activity (MIA PaCa-2 [9]) [%]	Activity (MIA PaCa-2 [10]) [%]	ΔTm (Calf thymus DNA [11]) [°C]	Activity (MIA PaCa-2 [12]) [%]	Activity (MIA PaCa-2 [13]) [%]	Activity (MIA PaCa-2 [15]) [%]	further results
Cl.O=C(Nc1ccc(C2=NCCN2)cn1)c1sc2ccccc2c1Cl	5.82	5.74	15.1	4.9	6.00	2.1	3.2	6.00	6.00	32.6	52.3	1.3	20.7	37.7	41.6	Activity (Calf thymus DNA [2]): Active; Activity (Bos taurus [4]): inactive; log Ks (Calf thymus DNA [8]): 5.6; log Ks (Calf thymus DNA [14]): 5.7
Cl.O=C(Nc1ccc(C2=NCCN2)nc1)c1sc2ccccc2c1Cl	6.00	5.40	50.9	36	5.80	0.9	18.5	5.89	5.89	26	23.14	0	66.5	17.5	16	Activity (MIA PaCa-2 [16]): Active; Activity (MIA PaCa-2 [17]): Active; Activity (MIA PaCa-2 [18]): Active; Activity (MIA PaCa-2 [19]): Active; Activity (MIA PaCa-2 [20]): Active
N=C(N)c1ccc(-c2cc3ccc(C(=N)N)cc3[nH]2)cc1																Activity (Bos taurus [21]): inactive
O=C(Nc1ccncc1)c1sc2ccccc2c1Cl	5.70	4.29			4.42			4.17	4.42							
O=c1[nH]c2ccncc2c2c1sc1ccccc12	4.85	< 4.00			5.15			< 4.00	5.22							
CC[C@@]1(O)C(=O)OCc2c1cc1n(c2=O)Cc2cc3ccccc3nc2-1																Activity (Bos taurus [21]): Active
N#Cc1ccc(NC(=O)c2sc3ccccc3c2Cl)nc1	5.70	4.70			5.10			4.23	4.70							
Cl.O=c1[nH]c2ncc(C3=NCCN3)cc2c2c1sc1ccccc12	5.77	5.80	14.1	1.7	6.00	8.7	2	6.00	6.22	33.2	52.8	6.6	19.7	38.9	41.5	Activity (Bos taurus [22]): Active; Activity (Bos taurus [4]): inactive; log Ks (Calf thymus DNA [8]): 6.44; Activity (Calf thymus DNA [23]): Active
N#Cc1cnc2[nH]c(=O)c3sc4ccccc4c3c2c1	5.15	4.35			4.92			< 4.00	4.66							
